Results from ChEMBL document CHEMBL1134350, “seco-Cyclothialidines: new concise synthesis, inhibitory activity toward bacterial and human DNA topoisomerases, and antibacterial properties” (J Med Chem, 2001).
Converted amounts (≈) assume the structure as drawn.

Tests used:
Streptococcus pyogenes [1] = test: Antibacterial activity against Streptococcus pyogenes Wacker.; type: functional
Summary of the method: (§1)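 Agar dilution MIC on IsoSensitest agar or Mueller Hinton agar with 10% horse blood and IsoVitaleX. Overnight cultures were grown in BHI broth for staphylococci and enterobacteria, or in BHI plus 10% bovine serum for streptococci and enterococci, then diluted 1:100. Compounds were tested at 0.125-64 µg/mL. Plates were incubated aerobically at 37 °C for about 20 h. MIC = first concentration with no visible growth.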

Staphylococcus aureus [2] = test: Antibacterial activity against Staphylococcus aureus 25470.; type: functional; summary of the method: as §1
DNA topoisomerase 1 = target: T1, DNA topoisomerase 1 (Homo sapiens, UniProt P11387); test: Antibacterial activity against human DNA Topo I.
T1 sequence (P11387 whole entry): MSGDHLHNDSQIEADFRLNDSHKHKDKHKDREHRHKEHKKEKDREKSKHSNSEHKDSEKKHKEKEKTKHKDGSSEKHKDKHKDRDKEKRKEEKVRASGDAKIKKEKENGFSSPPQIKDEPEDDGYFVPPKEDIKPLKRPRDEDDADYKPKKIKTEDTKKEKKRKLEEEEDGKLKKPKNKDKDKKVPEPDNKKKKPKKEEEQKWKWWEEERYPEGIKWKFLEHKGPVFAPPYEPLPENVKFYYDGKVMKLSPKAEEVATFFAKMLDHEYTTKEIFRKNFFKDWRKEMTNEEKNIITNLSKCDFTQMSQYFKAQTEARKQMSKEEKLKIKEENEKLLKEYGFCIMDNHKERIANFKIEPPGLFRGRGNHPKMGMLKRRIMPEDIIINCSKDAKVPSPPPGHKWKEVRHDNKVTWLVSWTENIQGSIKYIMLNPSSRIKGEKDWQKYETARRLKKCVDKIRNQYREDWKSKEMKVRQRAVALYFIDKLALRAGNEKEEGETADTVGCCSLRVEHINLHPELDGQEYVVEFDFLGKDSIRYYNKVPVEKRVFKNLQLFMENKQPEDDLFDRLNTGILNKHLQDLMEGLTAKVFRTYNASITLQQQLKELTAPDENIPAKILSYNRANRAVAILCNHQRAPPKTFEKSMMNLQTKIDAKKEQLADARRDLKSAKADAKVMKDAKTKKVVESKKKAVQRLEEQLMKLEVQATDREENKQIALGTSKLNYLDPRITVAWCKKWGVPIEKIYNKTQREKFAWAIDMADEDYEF
Summary of the method: (§2)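 Human topoisomerase reactions used supercoiled pBR322 (100 ng) with 1 unit enzyme in the supplier's reaction buffer and compounds in DMSO. Incubation was 30 min, stopped with SDS/sucrose dye.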

Escherichia coli = test: Antibacterial activity against Escherichia coli Neumann.; type: functional; summary of the method: as §1
Enterococcus faecalis [3] = test: Antibacterial activity against Enterococcus faecalis 27253.; type: functional; summary of the method: as §1
Staphylococcus aureus [4] = test: Antibacterial activity against Staphylococcus aureus 48 N.; type: functional; summary of the method: as §1
Proteus mirabilis = test: Antibacterial activity against Proteus mirabilis 1235.; type: functional; summary of the method: as §1
[5] = test system: Staphylococcus saprophyticus; test: Antibacterial activity against Staphylococcus saprophyticus 2916.; type: functional; summary of the method: as §1
Klebsiella pneumoniae [6] = test: Antibacterial activity against Klebsiella pneumoniae 63.; type: functional; summary of the method: as §1
[7] = test system: Staphylococcus haemolyticus; test: Antibacterial activity against Staphylococcus haemolyticus 146.; type: functional; summary of the method: as §1
DNA topoisomerase II = DNA topoisomerase II (Homo sapiens, UniProt P11388+Q02880); test: […] human DNA Topoisomerase II; type: protein assay; summary of the method: as §2
Streptococcus pyogenes [8] = test: Antibacterial activity against Streptococcus pyogenes 4851.; type: functional; summary of the method: as §1
Enterococcus faecium [9] = test: Antibacterial activity against Enterococcus faecium L4001.; type: functional; summary of the method: as §1
Staphylococcus aureus [10] = test: Antibacterial activity against Staphylococcus aureus 44(25508).; type: functional; summary of the method: as §1
Enterococcus faecium [11] = test: Antibacterial activity against Enterococcus faecium 27266.; type: functional; summary of the method: as §1
Enterococcus faecalis [12] = test: Antibacterial activity against Enterococcus faecalis 27251.; type: functional; summary of the method: as §1
Staphylococcus aureus [13] = test: Antibacterial activity against Staphylococcus aureus 9TV.; type: functional; summary of the method: as §1
Streptococcus pyogenes [14] = test: Antibacterial activity against Streptococcus pyogenes 4333.; type: functional; summary of the method: as §1
Staphylococcus aureus [15] = test: Antibacterial activity against Staphylococcus aureus 25701.; type: functional; summary of the method: as §1
[16] = test system: Staphylococcus epidermidis; test: Antibacterial activity against Staphylococcus epidermidis 193.; type: functional; summary of the method: as §1
Proteus vulgaris = test: Antibacterial activity against Proteus vulgaris 1017.; type: functional; summary of the method: as §1
Streptococcus pyogenes [17] = test: Antibacterial activity against Streptococcus pyogenes 7029.; type: functional; summary of the method: as §1
Staphylococcus aureus [18] = test: Antibacterial activity against Staphylococcus aureus 133.; type: functional; summary of the method: as §1
Klebsiella pneumoniae [19] = test: Antibacterial activity against Klebsiella pneumoniae 8085.; type: functional; summary of the method: as §1
Enterococcus faecalis [20] = test: Antibacterial activity against Enterococcus faecalis.; type: functional; summary of the method: as §1
[21] = test system: Staphylococcus epidermidis; test: Antibacterial activity against Staphylococcus epidermidis.; type: functional; summary of the method: as §1
Streptococcus pyogenes [22] = test: Antibacterial activity against Streptococcus pyogenes.; type: functional; summary of the method: as §1
Staphylococcus aureus [23] = test: Antibacterial activity against Staphylococcus aureus QR-54.; type: functional; summary of the method: as §1
Staphylococcus aureus [24] = test: Antibacterial activity against Staphylococcus aureus 25923.; type: functional; summary of the method: as §1

SMILES | MIC (Streptococcus pyogenes [1]) [µg/mL] | MIC (Staphylococcus aureus [2]) [µg/mL] | MIC (Escherichia coli) [µg/mL] | MIC (Enterococcus faecalis [3]) [µg/mL] | MIC (Staphylococcus aureus [4]) [µg/mL] | MIC (Proteus mirabilis) [µg/mL] | MIC [5] [µg/mL] | MIC (Klebsiella pneumoniae [6]) [µg/mL] | MIC [7] [µg/mL] | MIC (Streptococcus pyogenes [8]) [µg/mL] | MIC (Enterococcus faecium [9]) [µg/mL] | MIC (Staphylococcus aureus [10]) [µg/mL] | MIC (Enterococcus faecium [11]) [µg/mL] | MIC (Enterococcus faecalis [12]) [µg/mL] | MIC (Staphylococcus aureus [13]) [µg/mL] | MIC (Streptococcus pyogenes [14]) [µg/mL] | MIC (Staphylococcus aureus [15]) [µg/mL] | MIC [16] [µg/mL] | MIC (Proteus vulgaris) [µg/mL] | MIC (Streptococcus pyogenes [17]) [µg/mL] | other results
COC(=O)c1c(Br)c(OC)cc(O)c1CSC[C@H](Nc1nc(-c2ccc([N+](=O)[O-])cc2)cs1)C(=O)OC | 1 (≈ 1.63 µM) | 1 (≈ 1.63 µM) | > 64 | 1 (≈ 1.63 µM) | 1 (≈ 1.63 µM) | > 64 | 1 (≈ 1.63 µM) | > 64 | 1 (≈ 1.63 µM) | 1 (≈ 1.63 µM) | 2 (≈ 3.27 µM) | 2 (≈ 3.27 µM) | 2 (≈ 3.27 µM) | 2 (≈ 3.27 µM) | 1 (≈ 1.63 µM) | 1 (≈ 1.63 µM) | 1 (≈ 1.63 µM) | 0.5 (≈ 0.816 µM) | > 64 | 2 (≈ 3.27 µM) | IC50 (DNA topoisomerase 1): > 392 µM; IC50 (DNA topoisomerase II): 15 µg/mL (≈ 24.5 µM); MIC (Staphylococcus aureus [18]): 1 µg/mL (≈ 1.63 µM); MIC (Klebsiella pneumoniae [19]): > 64 µg/mL
COC(=O)c1c(Br)c(OC)cc(O)c1CSC[C@H](Nc1nc(-c2ccc([N+](=O)[O-])cc2)cs1)C1=NOCCO1 | 0.25 (≈ 0.391 µM) | 0.25 (≈ 0.391 µM) | > 64 | 0.5 (≈ 0.782 µM) | 0.25 (≈ 0.391 µM) | > 64 | < 0.12 | > 64 | < 0.12 | 0.25 (≈ 0.391 µM) | 0.5 (≈ 0.782 µM) | 0.25 (≈ 0.391 µM) | 0.5 (≈ 0.782 µM) | 0.5 (≈ 0.782 µM) | 0.25 (≈ 0.391 µM) | 0.25 (≈ 0.391 µM) | < 0.12 | < 0.12 | > 64 | 0.5 (≈ 0.782 µM) | IC50 (DNA topoisomerase 1): > 375 µM; IC50 (DNA topoisomerase II): 60 µg/mL (≈ 93.8 µM); MIC (Staphylococcus aureus [18]): 0.25 µg/mL (≈ 0.391 µM); MIC (Klebsiella pneumoniae [19]): > 64 µg/mL
COC(=O)c1c(Br)c(OC)cc(O)c1CSC[C@H](Nc1nc(-c2ccc([N+](=O)[O-])cc2)cs1)c1nc(C)no1 | 0.25 (≈ 0.393 µM) | 0.25 (≈ 0.393 µM) | > 64 | 0.25 (≈ 0.393 µM) | 0.25 (≈ 0.393 µM) | > 64 | 0.25 (≈ 0.393 µM) | > 64 | 0.25 (≈ 0.393 µM) | 0.25 (≈ 0.393 µM) | 0.5 (≈ 0.786 µM) | 0.25 (≈ 0.393 µM) | 0.5 (≈ 0.786 µM) | 0.5 (≈ 0.786 µM) | 0.25 (≈ 0.393 µM) | < 0.12 | < 0.12 | < 0.12 | > 64 | 0.5 (≈ 0.786 µM) | IC50 (DNA topoisomerase 1): > 377 µM; MIC (Enterococcus faecalis [20]): 0.25 µg/mL (≈ 0.393 µM); MIC [21]: 0.12 µg/mL (≈ 0.189 µM); MIC (Streptococcus pyogenes [22]): 0.12 µg/mL (≈ 0.189 µM); IC50 (DNA topoisomerase II): 60 µg/mL (≈ 94.3 µM); MIC (Staphylococcus aureus [23]): 0.25 µg/mL (≈ 0.393 µM); MIC (Staphylococcus aureus [24]): 0.12 µg/mL (≈ 0.189 µM); MIC (Staphylococcus aureus [18]): 0.25 µg/mL (≈ 0.393 µM); MIC (Klebsiella pneumoniae [19]): > 64 µg/mL
COC(=O)c1c(Br)c(OC)cc(O)c1CSC[C@@H](Nc1nc(-c2ccc([N+](=O)[O-])cc2)cs1)C1=NOCCO1 | > 64 | > 64 | > 64 | > 64 | > 64 | > 64 | > 64 | > 64 | > 64 | > 64 | > 64 | > 64 | > 64 | > 64 | > 64 | 64 (≈ 100 µM) | > 64 | > 64 | > 64 | > 64 | MIC (Staphylococcus aureus [18]): > 64 µg/mL; MIC (Klebsiella pneumoniae [19]): > 64 µg/mL
